Measured values taken from PMC3972320 (Kidney international, 2013).

Experiments:
[1] = tested on: human OCT2; assay type: cell-based
[2] = tested on: human OCT2; assay: Cell surface; assay type: cell-based; conditions: DSAL, OCT2/V5-transfected CHO cells
[3] = tested on: OCT2 mRNA; assay: OCT2 mRNA by qPCR in NRK cells transfected with human OCT2/V5; assay type: cell-based, rat; conditions: DSAL, NRK cells transfected with human OCT2/V5 and Klotho plasmid
[4] = 14C-TEA kinetic study in vivo; set-up: species or system mouse; conditions: single injection 10 μl/g BW
In short: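 Male WT, Kl/+ and Tg-Kl mice (129sv background, 12–14 weeks, 30–40 g) got a single i.v. dose of 14C-tetraethylammonium (10 μl/g BW; 0.1 mCi/ml, specific activity 3.5 mCi/mmol). Blood and urine were sampled at 0, 30, 60 and 90 […] post injection, with radioactivity by liquid scintillation counting. AUC0-60 is given as mean ± SD of 3 experiments per genotype.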

[5] = tested on: NRK cells; assay: LDH release from NRK cells on Transwell plates; assay type: cell-based, rat
[6] = tested on: NRK cells; assay: TUNEL staining of apoptotic NRK cells; assay type: cell-based, rat
In short: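 NRK rat renal epithelial cells on glass coverslips were serum-starved overnight after confluence. […] Cells were PFA-fixed and TUNEL-stained with DAPI counterstain, then imaged by confocal microscopy. TUNEL-positive/DAPI-positive cells were counted in 5 fields at 40X, across 4 independent experiments.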

[7] = tested on: organic cation transporter (OCT); assay: 14C-TEA uptake by NRK cells; assay type: cell-based, rat; conditions: agent added after 14C-TEA
[8] = tested on: NRK cells; assay: Oregon Green 488-labeled fluorescent cisplatin uptake by NRK cells; assay type: cell-based, rat
[9] = target: T1, human OCT2 (Homo sapiens, UniProt O15244); assay type: cell-based; conditions: β-glucuronidase 100μg/ml, sialidase 0.1 IU/ml, cimetidine 0.1 mM, added 16 hours prior to assay
T1 sequence (O15244 1-555): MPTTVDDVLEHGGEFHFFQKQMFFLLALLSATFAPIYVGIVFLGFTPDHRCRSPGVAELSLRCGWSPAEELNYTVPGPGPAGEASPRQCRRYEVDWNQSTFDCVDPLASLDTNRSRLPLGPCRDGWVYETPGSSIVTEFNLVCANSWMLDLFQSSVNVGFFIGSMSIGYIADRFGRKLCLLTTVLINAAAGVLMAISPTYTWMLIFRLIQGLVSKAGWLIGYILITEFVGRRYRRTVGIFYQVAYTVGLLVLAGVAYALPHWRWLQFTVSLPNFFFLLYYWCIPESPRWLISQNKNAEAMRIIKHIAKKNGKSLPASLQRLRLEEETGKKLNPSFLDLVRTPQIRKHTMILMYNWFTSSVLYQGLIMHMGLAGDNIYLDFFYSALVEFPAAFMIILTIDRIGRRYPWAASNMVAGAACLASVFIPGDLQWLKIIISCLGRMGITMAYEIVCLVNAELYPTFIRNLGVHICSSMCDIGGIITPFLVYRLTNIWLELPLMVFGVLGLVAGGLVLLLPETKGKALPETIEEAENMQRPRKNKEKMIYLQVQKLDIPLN

[10] = tested on: patients; conditions: among patients with AKI; cited from earlier work

O=C(O)[C@@H](O)[C@H]1OC(=O)[C@H](O)[C@H]1O [DSAL, D-Saccharic acid 1,4-lactone]
OCT2 protein expression by immunocytochemistry ([1]; CHO cells transfected with OCT2/V5, β-glucuronidase 100μg/ml, DSAL 10 μM alone): had no effect
effect on the reduction of OCT2 protein by β-glucuronidase ([1]; DSAL 10 μM, CHO cells, immunocytochemistry and immunoblot): completely blocked
effect on Klotho-induced reduction of cell surface OCT2 (2 hours and 2 days) [2]: blocked
effect on the reduction of rat oct2 mRNA induced by Klotho [3]: did not abolish

CC[N+](CC)(CC)CC [^14C-TEA, ^14C-tetraethylammonium]
AUC0-60 of 14C-TEA, Blood 14C-TEA ([4]; Kl/+ mice): 4.13±0.12 (3) nmol/μl
AUC0-60 of 14C-TEA, Blood 14C-TEA ([4]; Tg-Kl mice): 2.22±0.12 (3) nmol/μl
AUC0-60 of 14C-TEA, Urine excretion rate 14C-TEA ([4]; Tg-Kl mice): 1.36±0.08 (3) pmol/mim
AUC0-60 of 14C-TEA, Blood 14C-TEA ([4]; WT mice): 2.68±0.18 (3) nmol/μl
AUC0-60 of 14C-TEA, Urine excretion rate 14C-TEA ([4]; WT mice): 2.08±0.08 (3) pmol/mim

CN/C(=N/CCSCc1nc[nH]c1C)NC#N [cimetidine]
LDH release induced by basolateral cisplatin, agent added into apical side ([5]; cisplatin 0.1 mM basolateral, Klotho 0.4 nM or cimetidine 0.1 mM apical): not cimetidine decreased LDH release
LDH release induced by basolateral cisplatin, basolateral co-incubation of agent ([5]; cisplatin 0.1 mM, Klotho 0.4 nM or cimetidine 0.1 mM on basolateral side): significantly reduced LDH release
cisplatin-triggered apoptosis (TUNEL), basolateral co-incubation of agent ([6]; Klotho or cimetidine basolateral): rescued
inhibition of 14C-TEA uptake when 14C-TEA added to basolateral medium 20 minutes prior to agent [7]: inhibitory effect was absent
fluorescent cisplatin uptake, agent added to apical side ([8]; NRK cells, confocal imaging): not by either agent added to the apical side
fluorescent cisplatin uptake, agent added to basolateral side ([8]; NRK cells, confocal imaging): blocked
14C-TEA uptake in OCT2-expressing CHO cells [9]: reduced
OCT2 abundance in total cell membrane pool by immunoblot ([1]; CHO cells transfected with OCT2/V5, β-glucuronidase 100μg/ml, sialidase 0.1 IU/ml, cimetidine 0.1 mM): did not alter

N.N.[Cl][Pt][Cl] [cisplatin, cis-diammine-dichloroplatinum]
apoptosis (TUNEL) on cisplatin addition to basolateral medium [6]: triggers apoptosis
side of entry of Oregon Green 488-labeled cisplatin into NRK cells ([8]; Transwell, apical or basolateral addition): entered NRK cells solely from the basolateral side
patients with AKI still having elevated SCr 15 days after treatment [10]: 50%
